Results reported in ChEMBL document CHEMBL3877292, “Synthesis and evaluation of novel hybrids β-carboline-4-thiazolidinones as potential antitumor and antiviral agents” (Eur J Med Chem, 2016).

Columns and labels:
[1] = Antiproliferative activity against human NCI-H460 cells after 48 hrs by SRB assay; assay type: functional; conditions: NCI-H460, 48 h
Summary of the method: (§1)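 Cells grown in RPMI 1640 with 5% FBS, with penicillin/streptomycin in experimental cultures. Exposed in triplicate to 0.25, 2.5, 25 and 250 µg/mL in DMSO/RPMI for 48 h at 37 °C under 5% CO2. Plates were TCA-fixed before (T0) and after treatment, then stained with sulforhodamine B and read at 540 nm. GI50 was obtained by non-linear regression against untreated growth. Doxorubicin served as positive control.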

Human alphaherpesvirus 1 = experiment: Antiviral activity against Herpes simplex type I KOS; assay type: functional; conditions: Human alphaherpesvirus 1, KOS
[2] = Cytotoxicity against African green monkey Vero cells after 48 hrs by SRB assay; assay type: toxicity, cell-based; conditions: chlorocebus sabaeus
Summary of the method: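 Vero (ATCC CCL81) cells grown in DMEM with 10% FBS and gentamicin at 37°C, 5% CO2. Cells exposed in triplicate to 1000, 500, 100, 10, 1 and 0.1 µg/mL, with untreated cells as control. Viability read by sulforhodamine B colorimetry. CC50 is the concentration giving 50% cytotoxicity.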

[3] = Antiproliferative activity against human HT-29 cells after 48 hrs by SRB assay; assay type: functional; conditions: HT-29, 48 h; summary of the method: as §1
[4] = Antiproliferative activity against human MCF7 cells after 48 hrs by SRB assay; assay type: functional; conditions: MCF7, 48 h; summary of the method: as §1
[5] = Antiproliferative activity against human OVCAR3 cells after 48 hrs by SRB assay; assay type: functional; conditions: OVCAR-3, 48 h; summary of the method: as §1
[6] = Antiproliferative activity against human 786-0 cells after 48 hrs by SRB assay; assay type: functional; conditions: 786-0, 48 h; summary of the method: as §1
[7] = Antiproliferative activity against human NCI/ADR-RES cells after 48 hrs by SRB assay; assay type: functional; summary of the method: as §1
[8] = Antiproliferative activity against human U251 cells after 48 hrs by SRB assay; assay type: functional; conditions: U-251, 48 h; summary of the method: as §1
[9] = Selectivity index, ratio of CC50 for Herpes simplex type I KOS infected African green monkey Vero cells to EC50 for Herpes simplex virus type 1 KOS; assay type: toxicity, cell-based; conditions: Herpes simplex virus type 1 KOS infected Vero cells, read-out: Ratio CC50/EC50
Summary of the method: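 SI calculated as CC50/EC50. CC50 is the 50% cytotoxic concentration on Vero cells by sulforhodamine B, tested in triplicate from 0.1 to 1000 µg/mL. EC50 is the concentration protecting 50% of cells against HSV-1, with acyclovir as HSV-1 standard and drug-free cells as control.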

[10] = Antiproliferative activity against human UACC62 cells after 48 hrs by SRB assay; assay type: functional; conditions: UACC-62, 48 h; summary of the method: as §1
[11] = Antiproliferative activity against human PC3 cells after 48 hrs by SRB assay; assay type: functional; conditions: PC-3, 48 h; summary of the method: as §1

SMILES	GI50 [1]	EC50 (Human alphaherpesvirus 1)	CC50 at 48 h [2]	GI50 [3]	GI50 [4]	GI50 [5]	GI50 [6]	GI50 [7]	GI50 [8]	selectivity ratio [9]	GI50 [10]	GI50 [11]
O=C1CS/C(=N\NC(=O)c2cc3c([nH]c4ccccc43)c(-c3ccccc3Cl)n2)N1	3.85 µM	> 100 µM	766 µM	10.8 µM	1.42 µM	0.01 µM	6.1 µM	> 100 µM	–	–	–	–
O=C1CS/C(=N\NC(=O)c2cc3c([nH]c4ccccc43)c(-c3ccccc3F)n2)N1	21.1 µM	19.6 µM	1070 µM	32.4 µM	11.9 µM	12.3 µM	20.3 µM	66.4 µM	9.57 µM	54.9	–	–
CCN1C(=O)CS/C1=N\NC(=O)c1cc2c([nH]c3ccccc32)c(-c2cccc([N+](=O)[O-])c2)n1	> 100 µM	86.5 µM	1790 µM	> 100 µM	> 100 µM	> 100 µM	> 100 µM	3.27 µM	> 100 µM	20.7	–	–
O=C(N/N=C1\SCC(=O)N1c1ccccc1)c1cc2c([nH]c3ccccc32)c(-c2cccc([N+](=O)[O-])c2)n1	3.91 µM	17.2 µM	1170 µM	2.28 µM	2.36 µM	0.83 µM	1.53 µM	0.19 µM	1.59 µM	67.8	–	–
CCN1C(=O)CS/C1=N\NC(=O)c1cc2c([nH]c3ccccc32)c(-c2ccc(N(C)C)cc2)n1	59 µM	6.78 µM	1650 µM	65.7 µM	54.9 µM	2.42 µM	6.61 µM	2.6 µM	63.3 µM	243	–	–
O=C1CS/C(=N\NC(=O)c2cc3c([nH]c4ccccc43)c(-c3ccccc3)n2)N1	18.2 µM	102 µM	2490 µM	19.5 µM	11.4 µM	9.88 µM	16.3 µM	28.1 µM	15.8 µM	24.4	–	–
CCN1C(=O)CS/C1=N\NC(=O)c1cc2c([nH]c3ccccc32)c(-c2ccccc2F)n1	> 100 µM	> 100 µM	2980 µM	> 100 µM	> 100 µM	> 100 µM	> 100 µM	> 100 µM	> 100 µM	–	–	–
O=C1CS/C(=N\NC(=O)c2cc3c([nH]c4ccccc43)c(-c3cccc([N+](=O)[O-])c3)n2)N1	> 100 µM	–	–	> 100 µM	40.1 µM	> 100 µM	16.1 µM	0.62 µM	–	–	–	–
O=C(NN1C(=O)CSC1c1ccccc1)c1cc2c([nH]c3ccccc32)c(-c2ccccc2F)n1 (centres undefined)	> 100 µM	30.3 µM	637 µM	> 100 µM	63.1 µM	0.73 µM	> 100 µM	> 100 µM	84.1 µM	21	–	–
CCN1C(=O)CS/C1=N\NC(=O)c1cc2c([nH]c3ccccc32)c(-c2ccccc2Cl)n1	4.12 µM	> 100 µM	1400 µM	88.9 µM	6.84 µM	3.97 µM	–	0.25 µM	0.74 µM	–	–	–
O=C(NN1C(=O)CSC1c1cccs1)c1cc2c([nH]c3ccccc32)c(-c2ccccc2)n1 (centres undefined)	> 100 µM	–	–	> 100 µM	> 100 µM	> 100 µM	> 100 µM	> 100 µM	> 100 µM	–	> 100 µM	> 100 µM
CCN1C(=O)CS/C1=N\NC(=O)c1cc2c([nH]c3ccccc32)c(-c2ccccc2)n1	> 100 µM	–	–	> 100 µM	17.2 µM	> 100 µM	–	8.89 µM	0.46 µM	–	–	–
COc1ccc(-c2nc(C(=O)N/N=C3/NC(=O)CS3)cc3c2[nH]c2ccccc23)cc1	7.15 µM	–	–	16.5 µM	0.49 µM	1.12 µM	9.98 µM	> 100 µM	–	–	–	–
CN(C)c1ccc(-c2nc(C(=O)NN3C(=O)CSC3c3ccccc3)cc3c2[nH]c2ccccc23)cc1 (centres undefined)	> 100 µM	0.8 µM	467 µM	> 100 µM	> 100 µM	> 100 µM	> 100 µM	64.5 µM	64.5 µM	592	–	–
CN(C)c1ccc(-c2nc(C(=O)N/N=C3\SCC(=O)N3c3ccccc3)cc3c2[nH]c2ccccc23)cc1	17.9 µM	50 µM	817 µM	38.1 µM	15 µM	> 100 µM	3.97 µM	35.4 µM	12.5 µM	16.4	–	–
O=C(NN1C(=O)CSC1c1ccccc1Cl)c1cc2c([nH]c3ccccc32)c(-c2ccccc2)n1 (centres undefined)	> 100 µM	–	–	> 100 µM	> 100 µM	> 100 µM	> 100 µM	> 100 µM	> 100 µM	–	> 100 µM	> 100 µM
O=C(N/N=C1\SCC(=O)N1c1ccccc1)c1cc2c([nH]c3ccccc32)c(-c2ccccc2F)n1	> 100 µM	> 100 µM	339 µM	> 100 µM	> 100 µM	> 100 µM	> 100 µM	> 100 µM	> 100 µM	–	–	–
CCN1C(=O)CS/C1=N\NC(=O)c1cc2c([nH]c3ccccc32)c(-c2ccc(OC)cc2)n1	8.56 µM	26.6 µM	1730 µM	9.62 µM	6.52 µM	6.52 µM	–	12.2 µM	1.95 µM	65.2	–	–
O=C(N/N=C1\SCC(=O)N1c1ccccc1)c1cc2c([nH]c3ccccc32)c(-c2ccccc2)n1	37.2 µM	78.9 µM	1480 µM	> 100 µM	28 µM	17.5 µM	13.6 µM	3.13 µM	17.5 µM	18.8	–	–
O=C(NN1C(=O)CSC1c1ccccc1)c1cc2c([nH]c3ccccc32)c(-c2cccc([N+](=O)[O-])c2)n1 (centres undefined)	> 100 µM	2.02 µM	1080 µM	> 100 µM	> 100 µM	1.25 µM	> 100 µM	> 100 µM	> 100 µM	534	–	–
